An excerpt weighted towards active compounds, which were near 9.6% of everything screened.
TNAP inh hiacc: blocks human TNAP under high phosphate acceptor concentration | purified TNAP, CDP-star luminescence, 1 M DEA | AID 1135 | actives 0.03% (n = 200,000) | inhibition, % at 20 µM | P05186;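 active means over 50% inhibition of tissue-nonspecific alkaline phosphatase at 20 µM in the single-dose screen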;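 further: plate controls were DMSO wells for no effect and EDTA-quenched wells as full inhibition for full effect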
Target sequence (P05186 whole entry, looked up): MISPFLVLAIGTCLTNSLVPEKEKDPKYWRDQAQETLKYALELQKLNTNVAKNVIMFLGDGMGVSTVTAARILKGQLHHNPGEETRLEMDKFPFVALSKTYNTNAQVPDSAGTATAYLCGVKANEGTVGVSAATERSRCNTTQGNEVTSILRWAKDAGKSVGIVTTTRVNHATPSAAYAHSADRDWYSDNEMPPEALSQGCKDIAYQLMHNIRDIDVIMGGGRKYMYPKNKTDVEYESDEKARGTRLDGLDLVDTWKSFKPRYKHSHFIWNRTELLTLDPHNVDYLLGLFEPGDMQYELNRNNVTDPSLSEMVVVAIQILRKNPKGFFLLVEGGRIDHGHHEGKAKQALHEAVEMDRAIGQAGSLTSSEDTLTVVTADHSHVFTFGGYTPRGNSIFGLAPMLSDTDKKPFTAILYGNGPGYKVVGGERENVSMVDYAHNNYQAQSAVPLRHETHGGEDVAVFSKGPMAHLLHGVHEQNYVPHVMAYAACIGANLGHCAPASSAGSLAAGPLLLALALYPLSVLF
HCT116 bCat-KO: beta-catenin-lacking colon tumor cell growth suppression | HCT116 beta-catenin knockout viability, CellTiter-Glo, 60 h; active compounds read low | viability, % at 10 µM | actives 1.5% (n = 140,000) | AID 818;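 active means viability at or under a set limit, the compound median less 4 SD, cut at about 6% in these data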;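 further: 0% = Hyamine 1622 control at 20 µM and 100% = untreated cell control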
TNAP act hiacc: TNAP (human) activation, high acceptor. P05186. purified TNAP, CDP-star luminescence, 1 M DEA, 30 min; active compounds read high; 0 = EDTA background, 1 = DMSO-only activity. activation factor at 20 µM. 200,000 tested, under 10 active;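 active means activation factor at least 2 at 20 µM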
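Assay system: human TNAP; Input: enzyme diluted 1/800 final; Reagent: CDP-star luminogenic substrate at 100 µM final; Timing: 30 min, room temperature; Signal: luminescence; Evaluation: TNAP activation factor scaled between EDTA and DMSO control wells.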
TNAP inh no acc: TNAP (human) inhibition, acceptor-free conditions. P05186. purified TNAP, CDP-star luminescence, 30 min. inhibition, % at 20 µM. actives 0.26% (n = 200,000);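 active means tissue-nonspecific alkaline phosphatase inhibition above about 50% at 20 µM in the single-dose screen, limit read from the data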;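 further: 0% = DMSO negative control and 100% = EDTA positive control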
Lmaj promast: Leishmania major promastigote growth inhibition; AID 1063; actives 9% (n = 200,000); inhibition, % at 10 µM; Leishmania major promastigotes, resazurin fluorescence viability; in the data active means inhibition above about 50%;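 further: promastigotes grown with compound for 44 hours at 28 °C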
PTEN del growth: suppresses growth of cells with PTEN deletion; HCT116 PTEN-null viability, CellTiter-Glo, 60 h; active compounds read low; viability, % at 10 µM; actives 1.2% (n = 140,000);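 active means viability at or below a set limit, 4 SD under the median of all tested compounds, cut at about 3.7% in these data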;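 further: PTEN knockout HCT116 line with beta catenin targeted HCT116 as companion control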
Active calls of the source: *; / = not tested or not shown.

SMILES	TNAP inh hiacc	HCT116 bCat-KO	TNAP act hiacc	TNAP inh no acc	Lmaj promast	PTEN del growth
CCOC(=O)C1(Cc2cccc(OC)c2)CCN(Cc2cccc(OC)c2OC)CC1	2	/	1	-8	24	/
Cc1cccc(OCc2nnc(SCC(=O)N3CC(=O)Nc4ccccc43)o2)c1	0	/	1	-11	0	/
Cc1ccc2c(c1)S/C(=C/c1ccc[n+](C)c1)N2CCO	15	/	0.8	7	70*	/
Cc1cccc(N(CC(=O)O)CC(=O)O)c1	4	91	1	-14	3	110
COc1ccc(C(=O)c2c(C)c3ccccc3n2CC(O)CNC(C)C)cc1 (stereo unspecified)	-6	61	1.1	6	97*	65
c1coc(CNc2c3c(nc4ncnn24)CCCC3)c1	-3	73	1	4	3	76
CC1=NN(c2ccccc2)C(=O)/C1=C/C=C/c1ccccc1	3	3.4*	1	-1	100*	3.2*
CCOc1ccc(CC2c3cc(OCC)c(OCC)cc3CCN2C(=O)c2cc(OC)c(OC)c(OC)c2)cc1OCC (stereo unspecified)	-10	78	1.1	0	55*	65
Cc1ccccc1-n1c(SCC(=O)N/N=C/C=C/c2ccccc2[N+](=O)[O-])nc2ccccc2c1=O	-5	79	1	-2	60*	78
Cc1ccccc1C(=O)NNC(=O)c1ccc(F)cc1	0	93	1	-4	-4	93
Clc1ccc2nc(C3CCN(Cc4ccccc4)CC3)[nH]c2c1	-7	57	1.1	-12	88*	60
Cc1c(C=O)c2ccccc2n1CC(=O)NCc1ccc2c(c1)OCO2	-6	/	1.1	-15	10	/
CNc1nc(-c2ccccc2)cc(C)c1S(C)(=O)=O	0	/	1	-10	-2	/
Clc1cccc(Cl)c1Cn1c(-c2cccnc2Cl)nc2ccccc21	-2	82	1	-9	76*	79
Cc1cccc(C)c1NC(=O)CSc1nnc(-c2ccco2)c(-c2ccco2)n1	3	72	1	0	83*	80
NC(=S)N/N=C\c1ccc(-c2cccc(Cl)c2Cl)o1	12	55	0.9	13	100*	63
O=C(NCc1ccco1)c1ccc([N+](=O)[O-])o1	2	/	1	-6	63*	/
COC(=O)c1cc(OC)c(OC)cc1NCC(=O)Nc1ccc(OC)c(OC)c1	-1	78	1	-3	53*	88
O=C(CCC1CCCCC1=O)c1ccccc1 (stereo unspecified)	-5	82	1.1	0	-2	107
NC(=S)Nn1c(-c2ccccc2)nc2ccccc2c1=O	0	103	1	-6	36	104
CN(C)CCCn1c(NCc2ccc3c(c2)OCO3)nc2ccccc21	-1	79	1	14	66*	88
Cn1c(O)c(N=Nc2nc(-c3ccccc3)cs2)c2ccccc21	31	39	0.7	26	66*	53
CN1C(CC(=O)c2ccccc2)CCCC1CC(O)c1ccccc1 (stereo unspecified)	1	101	1	-1	90*	100
CC(=O)CCc1ccc(OCCCCN2CCC(Cc3ccccc3)CC2)cc1	-5	/	1	-15	94*	/
O=S(=O)(c1ccc(NC(=S)NCCc2ccccc2)cc1)N1CCOCC1	-7	88	1.1	-14	69*	78
COc1ccc(CCNC(=O)COc2ccc(N(C)S(=O)(=O)c3ccc(C)cc3)cc2)cc1	-5	/	1	-12	6	/
CN(C)C(=O)CSc1nnc(Cc2ccccc2)n1CC1CCCO1 (stereo unspecified)	-4	/	1	-11	-4	/
CCc1cc2c(=O)c(-c3ccc(F)cc3)c(C)oc2cc1OCC(=O)O	-3	/	1	-2	-5	/
O=S(=O)(Nc1ccccc1O)c1cccc2cccnc12	-7	/	1.1	-135	-3	/
OCCN1CCN(C2Cc3cc(Cl)ccc3Sc3ccc(Cl)cc32)CC1 (stereo unspecified) (tested in a mixture with another compound)	-4	33	1	-5	55*	44
